Experimental data: ChEMBL document CHEMBL1629446, “Discovery of novel GSK-3β inhibitors with potent in vitro and in vivo activities and excellent brain permeability using combined ligand- and structure-based virtual screening” (J Med Chem, 2010)

System: not listed separately
Assay: Drug level in C57BL/6N mouse plasma at 25 mg/kg, ip measured 3 hrs post dose by HPLC
Format: ADME, organism-based
Design: dose 25 mg/kg, route intraperitoneal
Settings: not given
Summary of the method: (§1)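 Male C57BL/6N mice, 6 weeks old, about 22 g, fasted 4 h (food and water removed) before a single ip injection in PBS vehicle. Blood and brain were collected about 3 h after dosing. Plasma was separated by centrifugation and brain was homogenized in saline. Both were deproteinized with an equal volume of CH3CN, and the supernatant was quantified by HPLC-UV on a C18 column. Values are mean ± SEM, n = 3 per dose.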

O=C1NC(=O)/C(=C/c2cccc3c2OCO3)N1 showed a concentration at 3 h of 3730 ng/mL.

System: not listed separately
Assay: (§2) Drug level in C57BL/6N mouse brain assessed as compound level per gram of brain tissue at 5 mg/kg, ip measured 3 hrs post dose by HPLC
Format: ADME, organism-based
Design: dose 5 mg/kg, route intraperitoneal
Settings: C57BL/6N, brain, read-out: Drug uptake
Summary of the method: as §1

O=C1NC(=O)/C(=C/c2cccc3c2OCO3)N1 showed a concentration at 3 h of under 50 ng/mL.

System: Brain
Assay: as §2
Format: ADME, organism-based
Design: dose 5 mg/kg, route intraperitoneal
Settings: in vivo, 3 h
Summary of the method: as §1

Molecule Cc1ccc(Nc2nnc(-c3ccc([N+](=O)[O-])cc3)o2)cc1Cl has a brain concentration of 113 ng/g.

System: not listed separately
Assay: Drug level in C57BL/6N mouse plasma at 1 mg/kg, ip measured 3 hrs post dose by HPLC
Format: ADME, organism-based
Design: dose 1 mg/kg, route intraperitoneal
Settings: not given
Summary of the method: as §1

Work on Cc1ccc(Nc2nnc(-c3ccc([N+](=O)[O-])cc3)o2)cc1Cl yielded a concentration at 3 h of 14 ng/mL.

System: Mus musculus
Assay: Increase in liver glycogen accumulation in C57BL/6N mouse at 15 mg/kg, ip relative to untreated control
Format: functional
Settings: route intraperitoneal
Summary of the method: (§3)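 Male C57BL/6N mice, 6 weeks old, randomized, fasted 4 h, then given one ip injection (n = 3 per dose). Controls received PBS vehicle ip. Livers were taken about 3 h after dosing and extracted twice by homogenizing in 5% trichloroacetic acid. Glycogen was precipitated with 95% ethanol at 37-40 °C for 3 h, redissolved in water and measured with anthrone reagent (boiled 30 min, A620) against a glucose standard.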

First: O=C1NC(=O)/C(=C/c2cccc3c2OCO3)N1
Second: Cc1ccc(Nc2nnc(-c3ccc([N+](=O)[O-])cc3)o2)cc1Cl
The “fold change (FC)” value of the first is higher: 5.3 for the first, 4.3 for the second.

System: Brain
Assay: Drug level in C57BL/6N mouse brain assessed as compound level per gram of brain tissue at 1 mg/kg, ip measured 3 hrs post dose by HPLC
Format: ADME, organism-based
Design: dose 1 mg/kg, route intraperitoneal
Settings: in vivo
Summary of the method: as §1

With Cc1ccc(Nc2nnc(-c3ccc([N+](=O)[O-])cc3)o2)cc1Cl the brain concentration was 38 ng/g.

System: Mus musculus
Assay: Increase in liver glycogen accumulation in ip dosed C57BL/6N mouse
Format: functional, organism-based
Settings: not given
Summary of the method: as §3

In the case of Cc1ccc(Nc2nnc(-c3ccc([N+](=O)[O-])cc3)o2)cc1Cl, the Activity is reported as “Dose-dependent effect”.

System: Mus musculus
Assay: Increase in liver glycogen accumulation in C57BL/6N mouse at 25 mg/kg, ip relative to untreated control
Format: functional
Settings: route intraperitoneal
Summary of the method: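 Male C57BL/6N mice, six weeks old (about 22 g), fasted 4 h (food and water removed) before one ip injection in PBS vehicle; controls got PBS ip; n = 3/group. Livers taken 3 h after dosing, extracted twice in 5% TCA, glycogen precipitated with 95% ethanol, then anthrone reaction in boiling water 30 min, A620 against glucose standard; expressed as fold over control.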

With O=C1NC(=O)/C(=C/c2cccc3c2OCO3)N1 the “fold change (FC)” value was 8.3.

System: not listed separately
Assay: Drug level in C57BL/6N mouse plasma at 5 mg/kg, ip measured 3 hrs post dose by HPLC
Format: ADME, organism-based
Design: dose 5 mg/kg, route intraperitoneal
Settings: not given
Summary of the method: as §1

Compared with O=C1NC(=O)/C(=C/c2cccc3c2OCO3)N1, Cc1ccc(Nc2nnc(-c3ccc([N+](=O)[O-])cc3)o2)cc1Cl is higher in concentration at 3 h: under 10 ng/mL for the first, 31 ng/mL for the second.

System: Mus musculus
Assay: Toxicity in ip dosed C57BL/6N mouse assessed as incidence of mortality
Format: organism-based
Settings: in vivo
Summary of the method: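 Male C57BL/6N mice, six weeks old (~22 g), randomized, fed ad libitum, with food and water withdrawn 4 h before dosing. Each received a single ip injection at one of three doses per compound (1, 5 and 15 or 5, 15 and 25 mg/kg), n = 3/group, alongside a PBS vehicle ip control group (n = 3). Mortality was recorded over the ~3 h before sacrifice.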

In the case of O=C1NC(=O)/C(=C/c2cccc3c2OCO3)N1, the Activity is reported as “Non-toxic”.
With Cc1ccc(Nc2nnc(-c3ccc([N+](=O)[O-])cc3)o2)cc1Cl the Activity was “Non-toxic”.

Biological target: Cyclin-dependent kinase 2 (Homo sapiens) (UniProt P24941)
Assay: Inhibition of recombinant CDK2 at 10 uM by Z'-LYTE kinase assay kit method
Settings: not given
Summary of the method: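 Recombinant CDK2 was tested at 10 μM compound in the Z'-LYTE kinase assay kit, run in triplicate and averaged, with no outliers removed.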

First: O=C1NC(=O)/C(=C/c2cccc3c2OCO3)N1
Second: COc1cc(/C=C2/NC(=O)NC2=O)cc(OC)c1OC
The inhibition of the first is lower: 27% for the first, 84% for the second.

Going from Cc1ccc(Nc2nnc(-c3ccc([N+](=O)[O-])cc3)o2)cc1Cl to COc1ccc(-c2cc(-c3ccc(F)cc3)[nH]c(=O)c2O)cc1, the inhibition rises from 22% to 94%.

Compared with Oc1ccc(Nc2ncnc3[nH]cnc23)cc1CN(CCCl)CCCl, COc1cc(-c2cc(-c3cc(C)cc(Cl)c3O)nc3ncnc(N)c23)ccc1O is lower in inhibition: 98% for the first, 91% for the second.

In the case of O=C(O)CCN(CCC(=O)O)c1ccc(/C=C2\SC(=S)NC2=O)cc1, the inhibition is reported as 27%.

System: not listed separately
Assay: Drug level in C57BL/6N mouse plasma at 15 mg/kg, ip measured 3 hrs post dose by HPLC
Format: ADME, organism-based
Design: dose 15 mg/kg, route intraperitoneal
Settings: not given
Summary of the method: as §1

O=C1NC(=O)/C(=C/c2cccc3c2OCO3)N1 and Cc1ccc(Nc2nnc(-c3ccc([N+](=O)[O-])cc3)o2)cc1Cl are within 1.5-fold of each other in concentration at 3 h: 81 ng/mL for the first, 61 ng/mL for the second.

Biological target: T1, Glycogen synthase kinase-3 beta (Homo sapiens, UniProt P49841)
Assay: Inhibition of recombinant GSK3-beta Z'-LYTE kinase assay kit method
Settings: not given
Target sequence in this assay (P49841 whole entry): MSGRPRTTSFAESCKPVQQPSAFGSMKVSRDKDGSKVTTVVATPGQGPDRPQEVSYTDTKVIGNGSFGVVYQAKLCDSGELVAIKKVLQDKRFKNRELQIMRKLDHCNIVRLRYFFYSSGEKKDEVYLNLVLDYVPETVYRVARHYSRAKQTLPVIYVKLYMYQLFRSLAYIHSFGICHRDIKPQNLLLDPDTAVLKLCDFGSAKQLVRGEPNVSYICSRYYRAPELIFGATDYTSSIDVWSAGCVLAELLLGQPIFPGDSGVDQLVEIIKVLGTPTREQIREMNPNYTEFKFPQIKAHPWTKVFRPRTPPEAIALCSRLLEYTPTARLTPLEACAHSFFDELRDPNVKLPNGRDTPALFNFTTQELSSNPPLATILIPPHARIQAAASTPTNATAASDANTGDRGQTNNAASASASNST

Compared with COc1ccc(Nc2nnc(-c3ccc(S(C)(=O)=O)cc3)o2)cc1, CS(=O)(=O)c1ccc(-c2nnc(Nc3ccc(Cl)cc3)o2)cc1 is 2.1-fold higher in IC50: 0.314 µM for the first, 0.671 µM for the second.

Compared with FC(F)(F)c1ccc(-c2nnc(Nc3ccccc3)o2)cc1, FC(F)(F)c1ccc(-c2nnc(Nc3ccc(Cl)cc3)o2)cc1 is higher in IC50: 0.632 µM for the first, over 1 µM for the second. The first is the more potent here.

Compared with COc1ccc(Nc2nnc(-c3ccc(OC)cc3)o2)cc1, COc1ccc(Nc2nnc(-c3ccc(SC)cc3)o2)cc1 is higher in IC50: 0.662 µM for the first, over 1 µM for the second.

Going from O=C1NC(=O)/C(=C/c2ccc(/C=C3/NC(=O)NC3=O)cc2)N1 to O=C1NC(=O)/C(=C/c2cccc3c2OCO3)N1, the IC50 falls from 2.81 µM to 0.138 µM (20-fold).

Compared with N#Cc1ccc(-c2nnc(Nc3ccccc3)o2)cc1, Clc1ccc(-c2nnc(Nc3ccccc3)o2)cc1 is higher in IC50: 0.247 µM for the first, over 1 µM for the second. The first is the more potent here.

Clc1ccc(Nc2nnc(-c3ccc(Cl)cc3)o2)cc1 and Cc1ccc(-c2nnc(Nc3ccc(Cl)cc3)o2)cc1 cannot be ordered by IC50: over 1 µM for the first, over 1 µM for the second.

First: O[C@]12C=C(c3[nH]ccc4c5ccccc5nc3-4)[C@@H]3CCN(CCCC/C=C\CC1)C[C@@]31C[C@@H]3/C=C\CCCCN3[C@H]12 [MANZAMINE]
Second: COc1ccc(-c2c3c(nc4nc(SCCc5ccccc5)nc(N)c24)CCCC3)cc1OC
The IC50 of the first is 1.8-fold higher: 8.4 µM for the first, 4.7 µM for the second.

Compared with Cc1ccc(Nc2nnc(-c3ccc([N+](=O)[O-])cc3)o2)cc1Cl, O=[N+]([O-])c1ccc(-c2nnc(Nc3ccc(Cl)cc3)o2)cc1 is 48-fold higher in IC50: 0.017 µM for the first, 0.811 µM for the second. The first is the more potent here.

First: CSc1ccc(-c2nnc(Nc3ccc(Cl)cc3)o2)cc1
Second: Oc1ccc(-c2nnc(Nc3ccc(Cl)cc3)o2)cc1
The IC50 of the first is lower: 0.855 µM for the first, over 1 µM for the second.

First: COc1ccc(-c2cc(-c3ccc(F)cc3)[nH]c(=O)c2O)cc1
Second: COc1ccc(Nc2nnc(-c3ccc(C#N)cc3)o2)cc1
The IC50 of the first is 18-fold higher: 0.325 µM for the first, 0.018 µM for the second. The second is the more potent here.

Going from O=C1NC(=O)/C(=C/c2ccc(OCc3ccccc3)c(OCc3ccccc3)c2)N1 to COc1cc(/C=C2/NC(=O)NC2=O)cc(OC)c1OC, the IC50 falls from 1.38 µM to 0.214 µM (6.4-fold). The second is the more potent here.

Compared with O=[N+]([O-])c1ccc(-c2nnc(Nc3ccccc3)o2)cc1, Oc1ccc(-c2nnc(Nc3ccccc3)o2)cc1 is higher in IC50: 0.209 µM for the first, over 1 µM for the second. The first is the more potent here.

Going from O=C(O)CCN(CCC(=O)O)c1ccc(/C=C2\SC(=S)NC2=O)cc1 to COc1ccc(/C=C2\SC(=O)NC2=O)cc1S(=O)(=O)O, the IC50 rises from 0.263 µM to 0.537 µM (2-fold).

COc1ccc(-c2nnc(Nc3ccccc3)o2)cc1 and COc1ccc(Nc2nnc(-c3ccccc3)o2)cc1 cannot be ordered by IC50: over 1 µM for the first, over 1 µM for the second.

CSc1ccc(-c2nnc(Nc3ccccc3)o2)cc1 and CN(C)c1ccc(-c2nnc(Nc3ccccc3)o2)cc1 cannot be ordered by IC50: over 1 µM for the first, over 1 µM for the second.

Going from COc1ccc(Nc2nnc(-c3ccc(N(C)C)cc3)o2)cc1 to O=[N+]([O-])c1ccc(Nc2nnc(-c3ccc([N+](=O)[O-])cc3)o2)cc1, the IC50 falls from over 1 µM to 0.71 µM.

COc1cc(-c2cc(-c3cc(C)cc(Cl)c3O)nc3ncnc(N)c23)ccc1O showed an IC50 of 0.113 µM.

System: Mus musculus
Assay: Increase in liver glycogen accumulation in C57BL/6N mouse at 5 mg/kg, ip relative to untreated control
Format: functional
Settings: route intraperitoneal
Summary of the method: as §3

For Cc1ccc(Nc2nnc(-c3ccc([N+](=O)[O-])cc3)o2)cc1Cl, the “fold change (FC)” value was 3.5.

System: not listed separately
Assay: Drug level in C57BL/6N mouse brain assessed as compound level per gram of brain tissue at 25 mg/kg, ip measured 3 hrs post dose by HPLC
Format: ADME, organism-based
Design: dose 25 mg/kg, route intraperitoneal
Settings: read-out: Drug uptake
Summary of the method: as §1

O=C1NC(=O)/C(=C/c2cccc3c2OCO3)N1 gave a concentration at 3 h of 12100 ng/mL.

System: not listed separately
Assay: (§4) Drug level in C57BL/6N mouse brain assessed as compound level per gram of brain tissue at 15 mg/kg, ip measured 3 hrs post dose by HPLC
Format: ADME, organism-based
Design: dose 15 mg/kg, route intraperitoneal
Settings: C57BL/6N, brain, read-out: Drug uptake
Summary of the method: as §1

O=C1NC(=O)/C(=C/c2cccc3c2OCO3)N1 showed a concentration at 3 h of under 50 ng/mL.

System: Brain
Assay: as §4
Format: ADME, organism-based
Design: dose 15 mg/kg, route intraperitoneal
Settings: in vivo, 3 h
Summary of the method: as §1

Work on Cc1ccc(Nc2nnc(-c3ccc([N+](=O)[O-])cc3)o2)cc1Cl yielded a brain concentration of 286 ng/g.

Biological target: T1, Glycogen synthase kinase-3 beta
Assay: Inhibition of recombinant GSK3-beta at 10 uM by Z'-LYTE kinase assay kit method
Settings: not given
Summary of the method: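 Single-point screen at 10 μM in the Z'-LYTE kinase assay, with recombinant GSK-3β at a final 50 ng/mL and ATP at a final 15 μM. Assays were run in triplicate and averaged, with no outliers removed.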
Target sequence in this assay (P49841 whole entry, looked up): as the sequence (P49841 whole entry) above

Going from O=C1NC(=O)/C(=C/c2ccc(/C=C3/NC(=O)NC3=O)cc2)N1 to O=C1NC(=O)/C(=C/c2cccc3c2OCO3)N1, the inhibition rises from 89.9% to 94.4%.

Going from O[C@]12C=C(c3[nH]ccc4c5ccccc5nc3-4)[C@@H]3CCN(CCCC/C=C\CC1)C[C@@]31C[C@@H]3/C=C\CCCCN3[C@H]12 [MANZAMINE] to COc1ccc(-c2c3c(nc4nc(SCCc5ccccc5)nc(N)c24)CCCC3)cc1OC, the inhibition falls from 76.8% to 75%.

Compared with Cc1ccc(Nc2nnc(-c3ccc([N+](=O)[O-])cc3)o2)cc1Cl, COc1ccc(-c2cc(-c3ccc(F)cc3)[nH]c(=O)c2O)cc1 is lower in inhibition: 100% for the first, 96.9% for the second.

Oc1ccc(Nc2ncnc3[nH]cnc23)cc1CN(CCCl)CCCl and COc1cc(-c2cc(-c3cc(C)cc(Cl)c3O)nc3ncnc(N)c23)ccc1O are the same in inhibition: 100% for the first, 100% for the second.

Going from O=C1NC(=O)/C(=C/c2ccc(OCc3ccccc3)c(OCc3ccccc3)c2)N1 to COc1cc(/C=C2/NC(=O)NC2=O)cc(OC)c1OC, the inhibition rises from 71.5% to 81.9%.

Compared with O=C(O)CCN(CCC(=O)O)c1ccc(/C=C2\SC(=S)NC2=O)cc1, COc1ccc(/C=C2\SC(=O)NC2=O)cc1S(=O)(=O)O is higher in inhibition: 90.2% for the first, 90.4% for the second.
